Test results: ChEMBL document CHEMBL1165946, “Development of antiproliferative phenylmaleimides that activate the unfolded protein response” (Bioorg Med Chem, 2010)
Calls of active or inactive are those of the source. The calls are words filed in the database; no cut-off is given here.

Tests used:
[1] = Cytotoxicity against human Hep3B cells after 48 hrs by alamar blue assay; type: functional, cell-based, Hep 3B2
How it was run: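 HEP3B cells in EMEM with 10% heat-inactivated FBS, 2 mmol/L L-glutamine, penicillin/streptomycin, 37 °C, 5% CO2, used in exponential growth. Exposed 48 h to 1.6–50 µM of each analog. Alamar blue then added for a further 6 h at 37 °C and fluorescence read. Growth given as % treated/control; IC50 is the concentration giving 50% reduction of cell number versus untreated controls.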

[2] = Upregulation of unfolded protein response-related DDIT3 gene expression in human Hep3B cells at 10 uM after 1 hr by RT-PCR analysis relative to control; type: functional, cell-based; settings: Hep 3B2
How it was run: (§1)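 HEP3B cells treated 1 h with 10 µM analogue, compared with untreated cells. Gene expression measured by real-time PCR with SYBR chemistry and gene-specific primer pairs, triplicate wells, GAPDH as endogenous control. Analysed by the comparative Ct method and expressed as fold induction over untreated control (n = 3, SD). Significance set at p <0.05.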

[3] = Upregulation of unfolded protein response-related ATF4 gene expression in human Hep3B cells at 10 uM after 1 hr by RT-PCR analysis relative to control; type: functional, cell-based; settings: Hep 3B2; how it was run: as §1
[4] = Upregulation of unfolded protein response-related HSPA1A gene expression in human Hep3B cells at 10 uM after 1 hr by RT-PCR analysis relative to control; type: functional, cell-based; settings: Hep 3B2; how it was run: as §1
Hep 3B2 [5] = assay: Effect on stress-inducible GADD45B gene expression in human Hep3B cells at 1 to 50 uM after 1 hr by RT-PCR analysis; type: functional, cell-based
[6] = molecular target: T1, Eukaryotic translation initiation factor 2-alpha kinase 3 (Homo sapiens) (UniProt Q9NZJ5); assay: Induction of PERK-mediated phosphorylation of eIF2alpha in human Hep3B cells at 2 to 10 uM after 1 to 6 hrs by Western blot analysis; type: cell-based; settings: Hep 3B2
T1 sequence (whole entry): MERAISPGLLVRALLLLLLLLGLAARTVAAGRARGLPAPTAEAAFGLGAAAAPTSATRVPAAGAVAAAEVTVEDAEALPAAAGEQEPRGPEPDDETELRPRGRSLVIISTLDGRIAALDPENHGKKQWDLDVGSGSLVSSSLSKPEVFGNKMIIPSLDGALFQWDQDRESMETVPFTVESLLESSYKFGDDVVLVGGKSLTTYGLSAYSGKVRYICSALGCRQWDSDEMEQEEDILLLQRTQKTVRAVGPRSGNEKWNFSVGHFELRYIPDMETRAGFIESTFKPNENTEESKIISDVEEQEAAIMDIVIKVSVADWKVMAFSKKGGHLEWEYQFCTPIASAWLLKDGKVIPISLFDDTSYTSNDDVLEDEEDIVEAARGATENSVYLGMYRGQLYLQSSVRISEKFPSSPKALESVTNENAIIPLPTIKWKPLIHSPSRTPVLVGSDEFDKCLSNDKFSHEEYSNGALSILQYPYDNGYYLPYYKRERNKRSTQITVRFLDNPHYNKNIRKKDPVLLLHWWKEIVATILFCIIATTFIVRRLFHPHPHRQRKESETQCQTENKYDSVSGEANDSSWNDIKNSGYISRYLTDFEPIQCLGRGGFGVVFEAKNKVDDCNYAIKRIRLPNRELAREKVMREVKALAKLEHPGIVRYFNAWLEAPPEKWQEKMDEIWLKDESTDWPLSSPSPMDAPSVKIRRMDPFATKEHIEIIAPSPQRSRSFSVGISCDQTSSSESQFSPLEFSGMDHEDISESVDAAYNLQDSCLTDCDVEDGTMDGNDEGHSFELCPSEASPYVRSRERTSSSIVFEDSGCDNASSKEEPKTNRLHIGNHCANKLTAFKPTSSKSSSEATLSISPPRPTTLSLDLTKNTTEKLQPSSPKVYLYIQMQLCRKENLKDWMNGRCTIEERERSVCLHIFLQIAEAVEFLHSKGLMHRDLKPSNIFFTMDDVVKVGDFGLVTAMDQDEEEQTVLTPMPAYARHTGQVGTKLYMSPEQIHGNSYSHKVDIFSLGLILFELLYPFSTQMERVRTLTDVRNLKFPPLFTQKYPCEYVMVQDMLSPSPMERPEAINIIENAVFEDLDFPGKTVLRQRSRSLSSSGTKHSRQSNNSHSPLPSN

[7] = molecular target: T1, Eukaryotic translation initiation factor 2-alpha kinase 3 (Homo sapiens); assay: Induction of PERK-mediated phosphorylation of eIF2alpha in human Hep3B cells at 50 uM after 1 hr by Western blot analysis; type: cell-based; settings: Hep 3B2
[8] = Upregulation of unfolded protein response-related GADD34 gene expression in human Hep3B cells at 10 uM after 1 hr by RT-PCR analysis; type: functional, cell-based; settings: Hep 3B2; how it was run: as §1
Hep 3B2 [9] = assay: Effect on stress-inducible MDM2 gene expression in human Hep3B cells at 1 to 50 uM after 1 hr by RT-PCR analysis; type: functional, cell-based
Hep 3B2 [10] = assay: Effect on stress-inducible CHEK1 gene expression in human Hep3B cells at 1 to 50 uM after 1 hr by RT-PCR analysis; type: functional, cell-based
[11] = Upregulation of unfolded protein response-related TRIB3 gene expression in human Hep3B cells at 10 uM after 1 hr by RT-PCR analysis; type: functional, cell-based; settings: Hep 3B2; how it was run: as §1
Hep 3B2 [12] = assay: Effect on stress-inducible CDKN1A gene expression in human Hep3B cells at 1 to 50 uM after 1 hr by RT-PCR analysis; type: functional, cell-based
Hep 3B2 [13] = assay: Effect on stress-inducible BRCA1 gene expression in human Hep3B cells at 1 to 50 uM after 1 hr by RT-PCR analysis; type: functional, cell-based
Hep 3B2 [14] = assay: Effect on stress-inducible […] gene expression in human Hep3B cells at 1 to 50 uM after 1 hr by RT-PCR analysis; type: functional, cell-based

CC(=O)c1ccc(N2C(=O)C(SCCO)=C(SCCO)C2=O)cc1 showed an IC50 [1] of 10 µM.
For O=C1C(SCCO)=C(SCCO)C(=O)N1c1ccc2cc3ccccc3cc2c1, the IC50 [1] was 1.8 µM.
With O=C1C(SCCO)=C(SCCO)C(=O)N1c1ccc(F)cc1 the IC50 [1] was 9 µM.
With O=C1C(SCCO)=C(SCCO)C(=O)N1Cc1cccc(Cl)c1 the IC50 [1] was 2.5 µM.
O=C1C(SCCO)=C(SCCO)C(=O)N1CCc1ccccc1 showed an IC50 [1] of 2 µM, a fold change (FC) [2] of 2 and a fold change (FC) [3] of 2. For the same compound, the fold change (FC) [4] was 15.3.
Compound COc1cc(OC)cc(N2C(=O)C(SCCO)=C(SCCO)C2=O)c1 has an IC50 [1] of 9 µM.
In the case of O=C1C(SCCO)=C(SCCO)C(=O)N1c1ccccc1I, the IC50 [1] is reported as 9 µM.
With COc1ccc(-c2ccc(N3C(=O)C(SCCO)=C(SCCO)C3=O)cc2)cc1 the IC50 [1] was 3 µM.
With O=C1C(SCCO)=C(SCCO)C(=O)N1c1ccc(OC(F)(F)F)cc1 the IC50 [1] was 4 µM.
With O=C1C(SCCO)=C(SCCO)C(=O)N1c1ccc(-c2ccccc2)cc1 the Activity (Hep 3B2 [5]) was “inactive”, the Activity [6] was “Active” and the IC50 [1] was 0.7 µM. The Activity [7] was “Toxic”, the Activity [8] was “Active” and the Activity (Hep 3B2 [9]) was “inactive”. The Activity (Hep 3B2 [10]) was “inactive”, the Activity [11] was “Active” and the Activity (Hep 3B2 [12]) was “inactive”. For the same compound, the Activity (Hep 3B2 [13]) was “inactive” and the Activity (Hep 3B2 [14]) was “inactive”.
CCCCOc1ccc(N2C(=O)C(SCCO)=C(SCCO)C2=O)cc1 gave an IC50 [1] of 5 µM.
For CC(=O)Nc1ccc(N2C(=O)C(SCCO)=C(SCCO)C2=O)cc1, the Activity [6] was “inactive”, the IC50 [1] was > 100 µM and the fold change (FC) [2] was 2. The fold change (FC) [3] was 2.
In the case of O=C1C(SCCO)=C(SCCO)C(=O)N1c1ccc(-c2ccc([N+](=O)[O-])cc2)cc1, the IC50 [1] is reported as 4 µM, the fold change (FC) [2] is reported as 2 and the fold change (FC) [3] is reported as 2. It also gave a fold change (FC) [4] of 17.
O=C1C(SCCO)=C(SCCO)C(=O)N1c1ccc2ccccc2c1 showed an IC50 [1] of 3.5 µM.
In the case of CN(C)c1ccc(N2C(=O)C(SCCO)=C(SCCO)C2=O)cc1, the IC50 [1] is reported as 9 µM.
In the case of O=C1C(SCCO)=C(SCCO)C(=O)N1c1ccccc1F, the IC50 [1] is reported as 9 µM.
In the case of Cc1cc(Cl)ccc1N1C(=O)C(SCCO)=C(SCCO)C1=O, the IC50 [1] is reported as 8 µM.
With O=C1C(SCCO)=C(SCCO)C(=O)N1CCc1cccc(Cl)c1 the IC50 [1] was 1 µM.
Work on O=C1C(SCCO)=C(SCCO)C(=O)N1Cc1ccccc1 yielded an IC50 [1] of 5 µM.
O=C1C(SCCO)=C(SCCO)C(=O)N1c1ccccc1 gave an IC50 [1] of 70 µM, a fold change (FC) [2] of 2 and a fold change (FC) [3] of 2.
N#Cc1ccc(N2C(=O)C(SCCO)=C(SCCO)C2=O)cc1 gave an IC50 [1] of 9 µM.
Work on CCOc1ccc(N2C(=O)C(SCCO)=C(SCCO)C2=O)cc1 yielded an IC50 [1] of 6 µM.
Compound O=C1C(SCCO)=C(SCCO)C(=O)N1c1ccc(Cl)cc1 has an IC50 [1] of 7 µM.
In the case of COc1cccc(N2C(=O)C(SCCO)=C(SCCO)C2=O)c1, the IC50 [1] is reported as 9 µM.
For Cc1ccccc1-c1ccc(N2C(=O)C(SCCO)=C(SCCO)C2=O)cc1C, the IC50 [1] was 10 µM, the fold change (FC) [2] was 2 and the fold change (FC) [3] was 2.
For O=C1C(SCCO)=C(SCCO)C(=O)N1c1ccc(O)cc1, the IC50 [1] was > 100 µM.
For O=C1C(SCCO)=C(SCCO)C(=O)N1c1cccc2ccccc12, the IC50 [1] was 4 µM.
In the case of O=C1C(SCCO)=C(SCCO)C(=O)N1c1ccc(Oc2ccccc2)cc1, the IC50 [1] is reported as > 100 µM, the fold change (FC) [2] is reported as 2 and the fold change (FC) [3] is reported as 2.
For Cc1cccc(N2C(=O)C(SCCO)=C(SCCO)C2=O)c1, the IC50 [1] was 7 µM.
COc1ccc(N2C(=O)C(SCCO)=C(SCCO)C2=O)cc1 gave an IC50 [1] of 6 µM.
